ChEMBL document CHEMBL3525985, “Regiospecificity and stereospecificity of human UDP-glucuronosyltransferases in the glucuronidation of estriol, 16-epiestriol, 17-epiestriol, and 13-epiestradiol” (Drug Metab Dispos, 2013)

Tests used:
Conditions in all cases: recombinant enzyme
[1] = molecular target: T1, UDP-glucuronosyltransferase 1A10 (Homo sapiens, UniProt Q9HAW8); assay: Drug level assessed as recombinant human C-terminal His-tagged UGT1A10-mediated compound formation from 200 uM estriol after 15 to 60 mins by […] analysis in presence of UDPGA; assay type: ADME
T1 sequence (Q9HAW8 whole entry): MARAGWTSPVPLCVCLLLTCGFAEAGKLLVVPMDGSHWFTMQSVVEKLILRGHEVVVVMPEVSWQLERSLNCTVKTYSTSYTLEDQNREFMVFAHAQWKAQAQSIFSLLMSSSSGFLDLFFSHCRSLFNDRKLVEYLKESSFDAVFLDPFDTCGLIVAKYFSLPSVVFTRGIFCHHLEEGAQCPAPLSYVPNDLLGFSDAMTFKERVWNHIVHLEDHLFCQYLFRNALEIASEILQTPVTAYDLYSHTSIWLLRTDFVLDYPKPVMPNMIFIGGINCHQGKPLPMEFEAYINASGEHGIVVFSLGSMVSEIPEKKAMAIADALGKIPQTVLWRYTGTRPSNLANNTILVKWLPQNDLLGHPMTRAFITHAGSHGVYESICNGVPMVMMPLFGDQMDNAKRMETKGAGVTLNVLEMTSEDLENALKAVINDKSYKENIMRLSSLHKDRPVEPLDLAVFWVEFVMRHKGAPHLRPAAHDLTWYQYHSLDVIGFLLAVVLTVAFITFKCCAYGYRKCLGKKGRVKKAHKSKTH
Procedure, shortened: (§1)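 UGT-enriched insect cell membranes (5 or 50 µg) in 50 mM phosphate pH 7.4, 10 mM MgCl2, 5 mM UDPGA; substrate 200 µM in DMSO (10% final); 15–60 min at 37°C; stopped with perchloric acid, on ice, centrifuged; glucuronides resolved by HPLC. Triplicates, no-UDPGA controls; rates normalized to relative UGT expression; substrate consumption ≤10%.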

UGT2A2 (Homo sapiens) = assay: Drug level assessed as recombinant human C-terminal His-tagged UGT2A2-mediated compound formation from at 200 uM 13-epiestradiol after 15 to 60 mins by HPLC analysis in presence of UDPGA
[2] = molecular target: T2, UDP-glucuronosyltransferase 2B7 (Homo sapiens, UniProt P16662); assay: Drug level assessed as recombinant human C-terminal His-tagged UGT2B7-mediated compound formation from 200 uM 17-epiestriol after 15 to 60 mins by HPLC analysis in presence of UDPGA; assay type: ADME; procedure, shortened: as §1
T2 sequence (P16662 whole entry): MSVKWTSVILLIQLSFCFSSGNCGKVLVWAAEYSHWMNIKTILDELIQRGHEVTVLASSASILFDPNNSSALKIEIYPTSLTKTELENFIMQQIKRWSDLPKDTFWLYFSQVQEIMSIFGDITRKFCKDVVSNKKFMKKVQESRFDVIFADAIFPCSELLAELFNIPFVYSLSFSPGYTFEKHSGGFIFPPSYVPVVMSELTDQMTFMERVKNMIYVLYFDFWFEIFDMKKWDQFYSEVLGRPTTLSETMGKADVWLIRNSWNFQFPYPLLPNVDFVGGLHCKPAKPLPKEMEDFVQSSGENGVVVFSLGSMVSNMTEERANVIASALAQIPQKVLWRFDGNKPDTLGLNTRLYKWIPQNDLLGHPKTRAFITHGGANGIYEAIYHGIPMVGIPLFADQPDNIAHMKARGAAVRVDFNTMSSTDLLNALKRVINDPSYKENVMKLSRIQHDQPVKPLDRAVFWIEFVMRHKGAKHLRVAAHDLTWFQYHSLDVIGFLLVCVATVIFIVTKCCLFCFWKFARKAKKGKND

SMILES	Drug metabolism [1]	Drug metabolism [2]	further results
C[C@]12CC[C@@H]3c4ccc(O[C@@H]5O[C@H](C(=O)O)[C@@H](O)[C@H](O)[C@H]5O)cc4CC[C@H]3[C@@H]1C[C@@H](O)[C@@H]2O	metabolite_detected	–	–
C[C@]12CC[C@@H]3c4ccc(O)cc4CC[C@H]3[C@@H]1C[C@@H](O)[C@@H]2O[C@@H]1O[C@H](C(=O)O)[C@@H](O)[C@H](O)[C@H]1O	metabolite_detected	–	–
C[C@]12CC[C@@H]3c4ccc(O)cc4CC[C@H]3[C@@H]1C[C@@H](O[C@@H]1O[C@H](C(=O)O)[C@@H](O)[C@H](O)[C@H]1O)[C@@H]2O	metabolite_detected	–	–
C[C@@]12CC[C@@H]3c4ccc(O)cc4CC[C@H]3[C@@H]1CC[C@@H]2O[C@@H]1O[C@H](C(=O)O)[C@@H](O)[C@H](O)[C@H]1O	–	–	Drug metabolism (UGT2A2 (Homo sapiens)): metabolite_detected
C[C@]12CC[C@@H]3c4ccc(O)cc4CC[C@H]3[C@@H]1C[C@@H](O[C@@H]1O[C@H](C(=O)O)[C@@H](O)[C@H](O)[C@H]1O)[C@H]2O	–	metabolite_not_detected	–
C[C@]12CC[C@@H]3c4ccc(O[C@@H]5O[C@H](C(=O)O)[C@@H](O)[C@H](O)[C@H]5O)cc4CC[C@H]3[C@@H]1C[C@@H](O)[C@H]2O	–	metabolite_detected	–
